According to article PMC4179762 (Drug Design, Development and Therapy, 2014):

Legend:
hH3R [1] = target: T1, hH3R (Homo sapiens, UniProt Q9Y5N1); assay: hH3R radioligand competition binding assay
Method in brief: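 HEK-293 membranes stably expressing hH3R, sonicated at 4°C, in 12.5 mM MgCl2/100 mM NaCl/75 mM Tris-HCl pH 7.4; 20–25 μg/well. […] Unlabeled histamine defined non-specific binding. PEI-treated GF/B filtration, scintillation counting, nonlinear fit; Ki by Cheng–Prusoff.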

hH4R [2] = target: T2, hH4R (Homo sapiens, UniProt Q9H3N8); assay: hH4R radioligand competition binding assay; conditions: compared to compound 3
Method in brief: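 Sf9 membranes co-expressing hH4R with Gαi2 and Gβ1γ2, pelleted (16,000 g, 10 min, 4°C) into 12.5 mM MgCl2/1 mM EDTA/75 mM Tris-HCl pH 7.4; 35 μg/well. Incubated 60 min, 25°C, shaking, with 10 nM [3H]histamine and seven test concentrations (0.1 nM–100 μM), triplicate. Non-specific binding with 100 μM histamine. PEI-treated GF/B filtration, scintillation counting; Ki by Cheng–Prusoff.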

hH4R [3] = target: T2, hH4R; assay: Metric analyses; conditions: LELP=clogP/LE
hH3R [4] = target: T1, hH3R; assay: Metric analyses; conditions: LELP=clogP/LE
hH3R [5] = target: T1, hH3R; assay: hH3R saturation binding experiments with [3H]Nα-methylhistamine

T1 sequence (Q9Y5N1 whole entry): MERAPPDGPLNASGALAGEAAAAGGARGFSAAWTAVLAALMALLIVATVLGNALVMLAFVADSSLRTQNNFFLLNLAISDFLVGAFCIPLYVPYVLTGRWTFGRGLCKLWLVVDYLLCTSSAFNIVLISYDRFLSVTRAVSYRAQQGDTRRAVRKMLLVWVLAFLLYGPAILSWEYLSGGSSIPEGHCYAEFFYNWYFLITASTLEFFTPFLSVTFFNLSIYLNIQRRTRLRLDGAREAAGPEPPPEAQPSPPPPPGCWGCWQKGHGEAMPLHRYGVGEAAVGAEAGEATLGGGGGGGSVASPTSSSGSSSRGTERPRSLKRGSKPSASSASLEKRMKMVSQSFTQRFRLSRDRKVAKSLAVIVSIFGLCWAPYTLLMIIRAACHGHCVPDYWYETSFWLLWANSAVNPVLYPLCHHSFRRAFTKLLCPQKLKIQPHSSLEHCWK
T2 sequence (Q9H3N8 whole entry): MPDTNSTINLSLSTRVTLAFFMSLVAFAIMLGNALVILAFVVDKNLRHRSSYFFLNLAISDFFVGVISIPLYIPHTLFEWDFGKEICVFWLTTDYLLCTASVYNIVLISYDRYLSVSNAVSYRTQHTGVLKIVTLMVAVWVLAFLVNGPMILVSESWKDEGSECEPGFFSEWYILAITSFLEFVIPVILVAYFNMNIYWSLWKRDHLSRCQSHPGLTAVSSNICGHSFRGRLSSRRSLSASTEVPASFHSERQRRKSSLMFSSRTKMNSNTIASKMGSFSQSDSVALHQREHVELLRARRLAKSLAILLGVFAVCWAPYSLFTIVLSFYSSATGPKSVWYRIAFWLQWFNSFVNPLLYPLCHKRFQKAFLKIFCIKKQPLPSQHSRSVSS

| Compound | LELP (hH4R) (hH4R [3]) | LELP (hH3R) (hH3R [4]) | other results |
| --- | --- | --- | --- |
| 6-(4-methylpiperazin-1-yl)-N-(4-(3-(piperidin-1-yl)propoxy)benzyl)pyrimidin-2,4-diamine [Compound 4] | 13.11 | – | fold weaker affinity for hH3Rs (hH3R [1]; compared to compound 3): ~5 ×; fold higher affinity for hH4Rs (hH4R [2]): 3 × |
| CN1CCN(c2cc(Nc3ccc(OCCCN4CCCCC4)cc3)nc(N)n2)CC1 [Compound 3, 6-(4-methylpiperazin-1-yl)-N^4-(4-(3-(piperidin-1-yl)propoxy)phenyl)pyrimidin-2,4-diamine] | 15.17 | – | fold increased affinity for hH3R (hH3R [1]; vs compound 2): 49 × |
| c1ccc(CNc2ccnc(Nc3ccc(OCCCN4CCCCC4)cc3)n2)cc1 [Compound 5, N^4-benzyl-N^2-(4-(3-(piperidin-1-yl)propoxy)phenyl)pyrimidin-2,4-diamine] | 23.57 | 12.79 | Ratio hH4R/hH3R (hH3R [1]; receptor subtype selectivity, Ki hH4R / Ki hH3R): more than 6,500 |
| CN1CCN(CCCOc2ccc(Nc3nccc(NCc4ccccc4)n3)cc2)CC1 [Compound 6, N^4-benzyl-N^2-(4-(3-(4-methylpiperazin-1-yl)propoxy)phenyl)pyrimidin-2,4-diamine] | 17.82 | 13.55 | – |
| CNCCc1cnc[nH]1 [[^3H] N^α-MeHA, [^3H]N^α-methylhistamine] | – | – | Kd (hH3R [5]; read-out: Kd value of radioligand at hH3R, HEK-293 membranes): 2.98 nM |
| [3H]CNCCc1cnc[nH]1 [[^3H] N^α-MeHA, [^3H]N^α-methylhistamine] | – | – | pKd of radioligand at hH3R (hH3R [5]; HEK-293 membranes): 8.53±0.01 |
